The results in this text go back to ChEMBL document CHEMBL4041461, “Discovery of 6,7-dihydro-3H-pyrano[4,3-c]isoxazol-3-ones as a new class of pathogen specific anti-leptospiral agents” (Eur J Med Chem, 2017).

The structures appear in SMILES notation. ≈ marks a conversion by molar mass, not a printed value. Calls of active or inactive are those of the source. The rule behind the calls is not given here.

Data set [1] deals with THP-1. Briefly: Induction of cell death in human THP1 cells at 0.5 mM after 12 hrs by propidium iodide staining based confocal laser scanning microscopic method. As to conditions: thp-1, 12 h, 500 µM. In outline: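 THP-1 cells were treated for 12 h and then stained with propidium iodide. Apoptotic and necrotic cells were counted manually and expressed as a percentage. Untreated cells and tert-butylhydroperoxide served as controls. Data are mean ± SD of triplicates.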

In data set [2] the test system is Leptospira interrogans serovar Canicola. Briefly: Antibacterial activity against Leptospira interrogans serovar Canicola PAI-1 infected cyclophosphamide-treated BALB/c mouse assessed as inhibition of bacterial renal colonization at 20 mg/kg,ip using EMJH semi solid medium. The format is functional, organism-based. In outline:
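Kidneys came from infected cyclophosphamide-treated BALB/c mice dosed once daily for 3 days, including at 20 mg/kg, alongside untreated infected controls. Leptospires were re-isolated by culturing kidney material in semi-solid EMJH medium.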

Data set [3] relates to Leptospira interrogans serovar Autumnalis. The data set can be described thus: Antibacterial activity against Leptospira interrogans serovar Autumnalis N2 at 250 ug/mL after 2 hrs by micro dilution assay. The format is functional. Summed up:
(§1)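 Preliminary screen by broth microdilution against L. interrogans serovar Autumnalis strain N2, each compound at 500, 250, 125, 62.5 and 31.25 µg/mL. Growth at each concentration was scored as resistance (R) or inhibition (I), and the MIC was taken from these scores. Triplicates.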

Data set [4] deals with THP-1. The data set can be described thus: Induction of cell death in human THP1 cells upto 25 ug/mL after 12 hrs by propidium iodide staining based confocal laser scanning microscopic method. Particulars: thp-1, 12 h. In outline:
(§2)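 THP-1 cells were exposed for 12 h to a range of concentrations, then stained with propidium iodide. PI-positive apoptotic and necrotic cells were counted manually and expressed as a percentage. Controls were untreated cells and tert-butylhydroperoxide. Mean ± SD of triplicates.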

The nature of data set [5]: Antibacterial activity against Leptospira interrogans serovar Canicola PAI-1 infected cyclophosphamide-treated BALB/c mouse assessed as mouse survival at 20 mg/kg, ip administered once daily for 3 days. The format is functional. Particulars: PAI-1, ip, 72 h. In outline:
(§3)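 Cyclophosphamide-treated (Cy-)BALB/c mice were challenged with pathogenic Leptospira Canicola. They were dosed once daily for 3 days at 5, 10 or 20 mg/kg. Controls were untreated mice and doxycycline at 5 mg/kg once daily. Survival was recorded to the end of the study period. Kidneys were checked by 16S qPCR and by re-isolation in EMJH semi-solid medium.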

In data set [6] the test system is THP-1. The data set can be described thus: Induction of cell death in human THP1 cells at >= 75 ug/mL after 12 hrs by propidium iodide staining based confocal laser scanning microscopic method. As to conditions: thp-1, 12 h. In outline: as §2
Data set [7] is described as follows: Antibacterial activity against Leptospira interrogans serovar Pyrogenes Salinem after 2 hrs by micro dilution assay. The format is functional.
Data set [8] is described as follows: Antibacterial activity against Leptospira interrogans serovar Hebdomadis after 2 hrs by micro dilution assay. The format is functional.
In data set [9] the test system is Leptospira interrogans. The data set can be described thus: Antibacterial activity against Leptospira interrogans serovar Semaranga after 2 hrs by micro dilution assay. The format is functional.
A short description of data set [10]: Antibacterial activity against Leptospira interrogans serovar Bataviae Swart after 2 hrs by micro dilution assay. The format is functional.
In data set [11] the test system is Leptospira interrogans serovar Autumnalis. Briefly: Antibacterial activity against Leptospira interrogans serovar Autumnalis N2 at 62.5 ug/mL after 2 hrs by micro dilution assay. The format is functional. Summed up:
as §1

A short description of data set [12]: Antibacterial activity against Leptospira interrogans serovar Canicola PAI-1 infected cyclophosphamide-treated BALB/c mouse assessed as mouse survival at 5 mg/kg, ip administered once daily for 3 days. As to conditions: PAI-1, ip, 72 h. It is filed as functional. In outline:
as §3

Data set [13] concerns Leptospira interrogans serovar Autumnalis. Briefly: Antibacterial activity against Leptospira interrogans serovar Autumnalis N2 at 31.25 ug/mL after 2 hrs by micro dilution assay. The format is functional. In outline: as §1
Data set [14] can be described thus: Antibacterial activity against Leptospira interrogans serovar Pomona after 2 hrs by micro dilution assay. It is filed as functional.
A short description of data set [15]: Antibacterial activity against Leptospira interrogans serovar Icterohaemorrhagiae RGA after 2 hrs by micro dilution assay. It is filed as functional.
Data set [16] in a line: Antibacterial activity against Leptospira interrogans serovar Javanica Poi after 2 hrs by micro dilution assay. The format is functional.
Data set [17] relates to Leptospira interrogans serovar Canicola. The data set can be described thus: Antibacterial activity against Leptospira interrogans serovar Canicola PAI-1 infected cyclophosphamide-treated BALB/c mouse assessed as inhibition of bacterial renal colonization at 20 mg/kg,ip by RT-qPCR analysis. It is filed as functional, organism-based. In outline:
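Cyclophosphamide-treated BALB/c mice were infected with pathogenic serovar Canicola, then dosed once daily for 3 days at 5, 10 or 20 mg/kg. Controls were untreated mice and doxycycline at 5 mg/kg once daily. Leptospiral load in kidney tissue was measured by qPCR for renal colonization.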
Background: Real-time PCR tracks product formation cycle by cycle.

In data set [18] the test system is Leptospira interrogans serovar Autumnalis. Briefly: Antibacterial activity against Leptospira interrogans serovar Autumnalis N2 at 500 ug/mL after 2 hrs by micro dilution assay. The format is functional. Summed up: as §1
The nature of data set [19]: Antibacterial activity against Leptospira interrogans serovar Ballum Mus 127 after 2 hrs by micro dilution assay. The format is functional. Particulars: Mus 127, 2 h.
The test system of data set [20] is Leptospira interrogans. The data set can be described thus: Inhibition of Leptospira rRNA gene amplification assessed as thresholod cycle by SYBR Green dye-based RT-qPCR method (reference value: 11.3).
Data set [21] in a line: Antibacterial activity against Leptospira interrogans serovar Australis Ballico after 2 hrs by micro dilution assay. It is filed as functional.
In data set [22] the test system is THP-1. The data set can be described thus: Cytotoxicity against human THP1 cells assessed as cell growth inhibition at >=75 ug/mL after 24 hrs by MTT assay. It is filed as cell-based. Particulars: thp-1, 24 h. (Tetrazolium dyes change colour on reduction, which living cells bring about.)
Data set [23] has as its system THP-1. The data set can be described thus: Cytotoxicity against human THP1 cells assessed as cell growth inhibition upto 25 ug/mL after 24 hrs by MTT assay. It is filed as cell-based. Particulars: thp-1, 24 h.
In data set [24] the test system is Leptospira interrogans serovar Autumnalis. The data set can be described thus: Antibacterial activity against Leptospira interrogans serovar Autumnalis N2 at 125 ug/mL after 2 hrs by micro dilution assay. It is filed as functional. In outline: as §1
A short description of data set [25]: Antibacterial activity against Leptospira interrogans serovar Hardjo Hardjoprajitno after 2 hrs by micro dilution assay. The format is functional.
Data set [26] in a line: Antibacterial activity against Leptospira interrogans serovar Canicola Hond Utrecht IV after 2 hrs by micro dilution assay. The format is functional.
Data set [27] can be described thus: Antibacterial activity against Leptospira interrogans serovar Grippotyphosa Moskva V after 2 hrs by micro dilution assay. It is filed as functional.
Data set [28] can be described thus: Antibacterial activity against Leptospira interrogans serovar Autumnalis N2 after 2 hrs by micro dilution assay. It is filed as functional. Particulars: N2, 2 h.

For `CC(C)(C)OO` [TERT-BUTYL HYDROPEROXIDE], the Activity entry in data set [1] is “Toxic”.

Take `CC1(C)CC2=NOC(=O)C2=C(c2cccs2)O1`: the inhibition result in [2] and in [17] was “Active” in each case. Further, the result in data set [3] and in data set [18] was Active. Moreover, the Activity result in data set [4] was “Non-Toxic”; in data set [6], “Toxic”; in data set [20] it was 18.5; in data set [22] it was “Toxic”; in data set [23], “Non-Toxic”. In addition, the survival at 20 mg/kg in [5] came to 95%. For the same compound, the minimal inhibitory concentration (MIC) (usually the lowest concentration found to suppress growth) is 125 µg/mL (≈ 501 µM) in data set [7]; 250 µg/mL (≈ 1000 µM) in data set [8]; 250 µg/mL (≈ 1000 µM) in data set [10]; 250 µg/mL (≈ 1000 µM) in [14]; 250 µg/mL (≈ 1000 µM) in [15]; 250 µg/mL (≈ 1000 µM) in [16]. The MIC in data set [19] amounted to 250 µg/mL (≈ 1000 µM); in data set [21] it was 250 µg/mL (≈ 1000 µM); in [25], 250 µg/mL (≈ 1000 µM); in data set [26], 62.5 µg/mL (≈ 251 µM); in [27] it was 250 µg/mL (≈ 1000 µM); in [28], 250 µg/mL (≈ 1000 µM). Besides, in [9], the MIC result is “inactive”. Also, the outcome in data set [11], in data set [13] and in data set [24] was inactive. Further, in data set [12], the survival at 5 mg/kg was found to be 20%.
